Results: ChEMBL document CHEMBL4513216, “Probing the Open Global Health Chemical Diversity Library for Multistage-Active Starting Points for Next-Generation Antimalarials” (ACS Infect Dis, 2020)

Experiment: Toxicity liver stage against HepG2, at 10uM
Assay type: cell-based
Set-up: test concentration 10 uM, cell line HepG2-A16-CD81EGFP
Settings: human, HepG2-A16-CD81EGFP cells; read-out: INHIBITION
How it was run: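 Uninfected HepG2-A16-CD81EGFP cells, 3 × 10^3 per well, 1536-well, plated on prespotted compound at 10 μM final, parasite-free screening media added to match infected plates; puromycin 10 μM positive, DMSO 0.5% negative; run in parallel with 48 h PbLuc assay at 37 °C, 5% CO2; viability by CellTiter-Glo luminescence, normalized to controls.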

Row | Compound | cytotoxicity at 10 µM [%]
1 | Cn1cncc1-c1nnc([C@H]2CCN(Cc3ccc(CO)o3)C2)o1 | -4.09
2 | Cn1ccnc1CN1C[C@H]2CN(S(=O)(=O)c3ccccc3)CCN2C1=O | 8.36
3 | CC(C)(C)c1c[nH]c([C@@H]2COCCN2C2CCCCC2)n1 | -1.6
4 | CC1CCN(C[C@H]2CN3CC[C@H]2C[C@@H]3CNC(=O)c2ccco2)CC1 | -1.55
5 | CCCOC(=O)c1ccc(-c2ccc(/C=C3\C(=O)NC(=N)N3C)o2)cc1 | 2.91
6 | CC1CCN(c2ccc(=O)n(CC(=O)N(C)Cc3ccccc3)n2)CC1 | 4.84
7 | COc1ccc2c(c1)c(C(=O)Nc1cc(C)n(C)n1)cn2C(C)C | -1.33
8 | COC(=O)CNC(=O)c1nc(Cl)sc1C(C)C | 1.34
9 | Cn1nnn(-c2ccc(NS(=O)(=O)c3ccc(Br)cc3)cc2)c1=O | -2.77
10 | O=C(NCCn1cnc(C2CCCC2)cc1=O)NCc1cccs1 | -7.05
11 | CCOc1ccc(S(=O)(=O)N(CCOC)Cc2ccoc2)cc1F | 8.31
12 | CNC(=O)CN1C(=O)CCC12CCCN(Cc1ccccn1)C2 (stereo not given) | 4.5
13 | O=C1N(Cc2cccc(F)c2)CCC12CCCNC2 (stereo not given) | -5.19
14 | CCN1C(=O)CCCC12CCCN(C(=O)c1sccc1C)C2 (stereo not given) | 3.73
15 | CCN1C(=O)CCCC12CCCN(C(=O)c1cc(C)oc1C)C2 (stereo not given) | 4.09
16 | Cc1ccc(CN2CC3(CCN(C(=O)Cc4ccc(Cl)cc4)C3)C2)o1 | 6.11
17 | CC(=O)c1ccc(NC(=O)N[C@H](C(=O)O)C(C)C)cc1 | -14.8
18 | CCNC(=O)c1ccc2c(c1)nc1n2CCN(C(C)C)C1 | 9.35
19 | COC(=O)c1ccccc1NC(=O)c1nc2ccccc2n(C)c1=O | -9.99
20 | CC(C)(C)C(=O)N1CCC2(COCc3cnc(N4CCOCC4)nc32)C1 (stereo not given) | -14.2
21 | CC(Oc1ccc2c(c1)OCO2)C(=O)Nc1ccon1 (stereo not given) | 1.09
22 | O=C(NCCC(O)c1ccccc1)c1ccco1 (stereo not given) | -0.749
23 | O=C(NC1CC1)c1cc(Sc2ncccn2)ccn1 | 0.493
24 | O=C(O)c1ccccc1-c1cnc(CNC(=O)C2CCOCC2)nc1 | -3.99
25 | Cc1cc(C(F)(F)F)n2nc(C3CCN(S(C)(=O)=O)CC3)cc2n1 | 0.065
26 | CCN(CC)CCCNCc1cc2cc(C)cc(C)c2[nH]c1=O | 7.63
27 | CCc1n[nH]c(C(=O)NCCn2ccc(C)n2)c1C | 8.58
28 | CS(=O)(=O)N1CCCC1c1cccc(Nc2nccs2)n1 (stereo not given) | -33.4

Row | Compound | cytotoxicity at 10 µM [%]
29 | CN1CC(c2cc(O)nc(NCc3ccc(Cl)cc3)n2)CC1=O (stereo not given) | -9.54
30 | CCCC(NC(=O)c1cc(C2CC2)[nH]n1)c1nnc2ccccn12 (stereo not given) | 0.11
31 | Oc1cccc(CNCc2ccc(-n3cncn3)nc2)c1 | 4.01
32 | COc1ccc(-c2noc(C3=NN(C)C(=O)CC3)n2)cc1OC | -0.51
33 | CCc1cccc(C)c1NC(=O)NCCCN(CC)S(C)(=O)=O | 4.87
34 | CC(c1nc(C2CC2)no1)N1CCC(NS(=O)(=O)c2cccs2)CC1 (stereo not given) | 6.4
35 | Cn1cnc(S(=O)(=O)N2CCCc3cc(F)cc(F)c32)c1Cl | -0.767
36 | COC(=O)c1ccc(F)c(S(=O)(=O)Nc2ccc(C(N)=O)cc2)c1 | 3.63
37 | Cc1cc(CSc2ccccn2)on1 | 8.4
38 | CN(C)c1ccc(C(=O)Nc2ccn(CCc3ccncc3)n2)cn1 | -12.7
39 | O=C(Nc1ccc(-n2cncn2)nc1)N(CC1CCOC1)C1CC1 (stereo not given) | -9.2
40 | Cc1nnc2n1CCN(C(=O)c1cnc3c(cnn3CC(C)C)c1)C2 | -8.72
41 | Cc1ccn(-c2ccc(N3CCN(Cc4ccccn4)CC3)nn2)n1 | 5.6
42 | O=C(CN1CCS(=O)(=O)CC1)NC1CCCc2ccccc21 (stereo not given) | -0.82
43 | Cc1nc(CN2CCN(C(=O)c3scnc3C)CC2)cs1 | 0.524
44 | CC(C)CC(=O)Nc1c(-c2ccc(F)cc2)ncn1C | 5.87
45 | CNS(=O)(=O)CC(=O)N1CC2(CCCC2)c2c(F)cccc21 | -1.21
46 | CCSc1ccc(NC(=O)NC(C)c2c(C)nn(C)c2C)cn1 (stereo not given) | -2.6
47 | CSCCC(C)NC(=O)N(C)Cc1cc(Cl)cn1C (stereo not given) | 3.04
48 | O=C(c1cccc2c1OCO2)N1CCC(N2CCCC2)CC1 | -2.35
49 | CCc1n[nH]c(C2CN(Cc3csc(C4CCCC4)n3)CCO2)n1 (stereo not given) | -14.6
50 | N#Cc1ccc(OC2CCN(CC(=O)NCC(F)(F)F)CC2)cc1 | 11.9
51 | COCCS(=O)(=O)NCC(C)c1cccc(C)c1 (stereo not given) | 2.03
52 | CC(C)C(CCO)NC(=O)Nc1cc(F)ccc1-n1cccn1 (stereo not given) | -4.06
53 | CN(CC(N)=O)CC(=O)N(C1=CCCCC1)C1CC1 | -3.85
54 | CN(CC(=O)N1CCN(c2ncccn2)CC1)c1ccc(Cl)cn1 | -9.65
55 | CCc1noc(C(C)N2CCN(c3ccc(C#N)cc3F)CC2)n1 (stereo not given) | -9.7
